Assay results reported in ChEMBL document CHEMBL1140730, “Validation of diacyl glycerolacyltransferase I as a novel target for the treatment of obesity and dyslipidemia using a potent and selective small molecule inhibitor” (J Med Chem, 2008).
Active and inactive are the calls of the source. No cut-off for these calls is given here.

Experiments:
[1] = molecular target: T1, Diacylglycerol O-acyltransferase 1 (Mus musculus, UniProt Q9Z2A7); experiment: Inhibition of mouse recombinant DGAT1 expressed in Sf9 cells
T1 sequence (Q9Z2A7 whole entry): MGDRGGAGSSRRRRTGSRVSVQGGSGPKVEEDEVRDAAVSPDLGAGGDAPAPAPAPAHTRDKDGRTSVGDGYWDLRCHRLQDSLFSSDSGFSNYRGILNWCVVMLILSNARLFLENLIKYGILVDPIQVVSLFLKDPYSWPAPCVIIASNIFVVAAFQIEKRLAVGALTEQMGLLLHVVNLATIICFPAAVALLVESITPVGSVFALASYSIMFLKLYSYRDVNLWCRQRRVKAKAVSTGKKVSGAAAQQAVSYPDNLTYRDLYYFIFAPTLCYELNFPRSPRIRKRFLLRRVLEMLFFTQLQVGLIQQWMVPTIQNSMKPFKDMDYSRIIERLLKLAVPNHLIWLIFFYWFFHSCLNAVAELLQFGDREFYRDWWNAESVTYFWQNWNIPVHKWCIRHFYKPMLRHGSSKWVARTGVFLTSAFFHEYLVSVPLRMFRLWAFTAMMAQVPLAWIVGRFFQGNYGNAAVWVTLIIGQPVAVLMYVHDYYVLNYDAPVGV

[2] = molecular target: T2, Diacylglycerol O-acyltransferase 1 (Homo sapiens, UniProt O75907); experiment: Inhibition of human recombinant DGAT1 expressed in Sf9 cells
T2 sequence (O75907 whole entry): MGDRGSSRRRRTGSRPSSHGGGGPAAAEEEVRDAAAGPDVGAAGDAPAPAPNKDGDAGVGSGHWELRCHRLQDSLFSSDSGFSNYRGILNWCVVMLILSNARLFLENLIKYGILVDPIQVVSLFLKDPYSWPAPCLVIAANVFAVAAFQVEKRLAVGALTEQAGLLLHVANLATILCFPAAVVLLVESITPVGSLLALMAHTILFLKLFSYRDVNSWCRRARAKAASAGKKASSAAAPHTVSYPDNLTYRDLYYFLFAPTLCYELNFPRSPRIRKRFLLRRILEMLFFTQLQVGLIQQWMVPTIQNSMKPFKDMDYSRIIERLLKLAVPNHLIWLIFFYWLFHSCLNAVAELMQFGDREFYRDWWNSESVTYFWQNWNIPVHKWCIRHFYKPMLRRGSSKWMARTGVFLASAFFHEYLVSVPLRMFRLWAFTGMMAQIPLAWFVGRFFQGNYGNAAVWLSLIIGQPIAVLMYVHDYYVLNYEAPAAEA

[3] = molecular target: T3, Diacylglycerol O-acyltransferase 2 (Mus musculus) (UniProt Q9DCV3); experiment: Inhibition of mouse DGAT2
T3 sequence (whole entry): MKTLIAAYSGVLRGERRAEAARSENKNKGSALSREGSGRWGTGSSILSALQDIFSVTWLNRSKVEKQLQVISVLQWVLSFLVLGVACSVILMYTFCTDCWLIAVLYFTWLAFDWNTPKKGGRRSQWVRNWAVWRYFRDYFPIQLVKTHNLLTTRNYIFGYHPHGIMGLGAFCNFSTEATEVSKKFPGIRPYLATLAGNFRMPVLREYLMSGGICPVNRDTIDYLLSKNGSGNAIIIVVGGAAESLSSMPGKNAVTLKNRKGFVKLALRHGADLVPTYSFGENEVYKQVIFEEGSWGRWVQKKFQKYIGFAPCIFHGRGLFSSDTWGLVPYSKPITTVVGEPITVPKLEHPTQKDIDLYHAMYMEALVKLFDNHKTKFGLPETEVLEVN

[4] = molecular target: T4, Sterol O-acyltransferase 1 (Homo sapiens) (UniProt P35610); experiment: Inhibition of human ACAT1
T4 sequence (whole entry): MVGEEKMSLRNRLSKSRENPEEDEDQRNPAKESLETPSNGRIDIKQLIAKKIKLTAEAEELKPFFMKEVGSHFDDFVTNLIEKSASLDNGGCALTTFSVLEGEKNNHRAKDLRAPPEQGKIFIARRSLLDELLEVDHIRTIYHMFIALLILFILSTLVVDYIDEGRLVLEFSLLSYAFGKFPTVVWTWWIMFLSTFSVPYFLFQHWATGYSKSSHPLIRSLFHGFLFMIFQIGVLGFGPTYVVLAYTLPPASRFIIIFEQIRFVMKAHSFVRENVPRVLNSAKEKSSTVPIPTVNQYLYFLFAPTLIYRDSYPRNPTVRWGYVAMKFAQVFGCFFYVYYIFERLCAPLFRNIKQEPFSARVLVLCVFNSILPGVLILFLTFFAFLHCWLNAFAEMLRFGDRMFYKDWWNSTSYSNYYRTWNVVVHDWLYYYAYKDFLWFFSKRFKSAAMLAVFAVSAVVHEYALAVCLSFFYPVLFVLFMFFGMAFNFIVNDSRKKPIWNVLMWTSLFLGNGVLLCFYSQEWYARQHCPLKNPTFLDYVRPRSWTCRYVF

[5] = molecular target: T5, Sterol O-acyltransferase 2 (Homo sapiens) (UniProt O75908); experiment: Inhibition of human ACAT2
T5 sequence (whole entry): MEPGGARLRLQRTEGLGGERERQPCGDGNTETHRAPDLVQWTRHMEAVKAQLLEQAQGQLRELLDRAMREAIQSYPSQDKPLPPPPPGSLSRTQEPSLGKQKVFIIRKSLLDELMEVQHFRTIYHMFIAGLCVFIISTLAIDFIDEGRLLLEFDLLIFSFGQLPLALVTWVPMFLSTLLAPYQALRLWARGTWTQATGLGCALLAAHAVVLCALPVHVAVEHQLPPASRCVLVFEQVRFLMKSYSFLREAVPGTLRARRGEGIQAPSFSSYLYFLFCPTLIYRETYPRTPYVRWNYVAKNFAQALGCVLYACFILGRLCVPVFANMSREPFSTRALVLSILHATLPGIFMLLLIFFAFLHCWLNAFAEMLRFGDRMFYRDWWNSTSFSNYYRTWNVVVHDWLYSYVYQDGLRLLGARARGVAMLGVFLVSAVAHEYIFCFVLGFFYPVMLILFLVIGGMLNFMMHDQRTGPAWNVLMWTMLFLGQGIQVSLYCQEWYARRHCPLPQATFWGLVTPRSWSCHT

[6] = Plasma clearance in rat at 5 mg/kg, iv; assay type: ADME, organism-based; design: dose 5 mg/kg, route intravenous
Method in brief: (§1)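 Single-dose pharmacokinetics given iv or orally to mouse (10 mg/kg), rat (5 mg/kg) and dog (2.5 mg/kg). Half-life, Cmax, AUC, plasma clearance, volume of distribution and oral bioavailability were derived from plasma levels. Values are means, n = 3 unless stated otherwise.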

[7] = AUC in rat at 5 mg/kg, iv; assay type: ADME, organism-based; design: dose 5 mg/kg, route intravenous; details: plasma; method in brief: as §1
[8] = Volume of distribution at terminal phase in rat at 5 mg/kg, iv; assay type: ADME, organism-based; design: dose 5 mg/kg, route intravenous; details: in vivo, read-out: Vbeta; method in brief: as §1
[9] = Half life in DIO mouse at 10 mg/kg, po; assay type: ADME, organism-based; design: dose 10 mg/kg, route oral; details: in vivo; method in brief: as §1
[10] = Cmax in DIO mouse at 10 mg/kg, po; assay type: ADME, organism-based; design: dose 10 mg/kg, route oral; details: in vivo; method in brief: as §1
[11] = AUC in DIO mouse at 10 mg/kg, po; assay type: ADME, organism-based; design: dose 10 mg/kg, route oral; details: plasma; method in brief: as §1
[12] = Half life in rat at 5 mg/kg, iv; assay type: ADME, organism-based; design: dose 5 mg/kg, route intravenous; details: in vivo; method in brief: as §1
[13] = Half life in rat at 5 mg/kg, po; assay type: ADME, organism-based; design: dose 5 mg/kg, route oral; details: in vivo; method in brief: as §1
[14] = Cmax in rat at 5 mg/kg, po; assay type: ADME, organism-based; design: dose 5 mg/kg, route oral; details: in vivo; method in brief: as §1
[15] = AUC in rat at 5 mg/kg, po; assay type: ADME, organism-based; design: dose 5 mg/kg, route oral; details: plasma; method in brief: as §1
[16] = Oral bioavailability in rat at 5 mg/kg; assay type: ADME, organism-based; details: in vivo; method in brief: as §1
[17] = Half life in dog at 2.5 mg/kg, iv; assay type: ADME, organism-based, Canis lupus familiaris; design: dose 2.5 mg/kg, route intravenous; details: in vivo; method in brief: as §1
[18] = Volume of distribution at terminal phase in dog at 2.5 mg/kg, iv; assay type: ADME, organism-based, Canis lupus familiaris; design: dose 2.5 mg/kg, route intravenous; details: in vivo, read-out: Vbeta; method in brief: as §1
[19] = AUC in dog at 2.5 mg/kg, iv; assay type: ADME, organism-based, Canis lupus familiaris; design: dose 2.5 mg/kg, route intravenous; details: plasma; method in brief: as §1
[20] = Plasma clearance in dog at 2.5 mg/kg, iv; assay type: ADME, organism-based, Canis lupus familiaris; design: dose 2.5 mg/kg, route intravenous; method in brief: as §1
[21] = Half life in dog at 2.5 mg/kg, po; assay type: ADME, organism-based, Canis lupus familiaris; design: dose 2.5 mg/kg, route oral; details: in vivo; method in brief: as §1
[22] = Cmax in dog at 2.5 mg/kg, po; assay type: ADME, organism-based, Canis lupus familiaris; design: dose 2.5 mg/kg, route oral; details: in vivo; method in brief: as §1
[23] = AUC in dog at 2.5 mg/kg, po; assay type: ADME, organism-based, Canis lupus familiaris; design: dose 2.5 mg/kg, route oral; details: plasma; method in brief: as §1
[24] = Oral bioavailability in dog at 2.5 mg/kg; assay type: ADME, organism-based, Canis lupus familiaris; details: in vivo; method in brief: as §1
[25] = test system: Mus musculus; experiment: Decrease in body weight in DIO C57BL/6J mouse at 3 mg/kg, po bid after 7 days; assay type: functional, organism-based; design: dose 3 mg/kg
Method in brief: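 DIO mice kept on high-fat diet ad libitum were dosed orally for four weeks, either 3 mg/kg bid in 1% Tween-80/water or a reference at 10 mg/kg qd, alongside a vehicle group. Body weight was measured on days 1, 5, 7, 14 and 27 and expressed as change in grams from day zero. Mean ± SEM, n = 9, compared with vehicle.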

[26] = test system: Mus musculus; experiment: Decrease in liver triglyceride level in DIO C57BL/6J mouse at 3 mg/kg, po after 28 days; assay type: functional
Method in brief: (§2)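 DIO mice on high-fat diet were dosed orally for four weeks at 3 mg/kg bid in 1% Tween-80/water, or a reference at 10 mg/kg qd. Liver triglycerides were determined on day 28 only. Mean ± SEM, n = 9, compared with vehicle.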

[27] = test system: Mus musculus; experiment: Increase in liver triglyceride level in DIO C57BL/6J mouse at 3 mg/kg, po after 28 days; assay type: ADME, organism-based; design: dose 3 mg/kg, route oral; details: in vivo, 672 h; method in brief: as §2
[28] = Cmax in C57BL/6J mouse at 3 mg/kg, po after 1 hr; assay type: ADME, organism-based; design: dose 3 mg/kg, route oral; details: in vivo
Method in brief: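 On day 28 of oral dosing at 3 mg/kg bid in DIO mice, plasma drug concentration was measured at 1 h (n = 3) and 17 h (n = 9) after the final dose. Mean ± SEM.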

[29] = test system: Mus musculus; experiment: Reduction of chylomicron-derived serum triglyceride level in acute lipid challenged DIO C57BL/6J mouse at 0.3 mg/kg, po; assay type: functional; design: scale not given: the % may be the effect or the level left
Method in brief: (§3)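 DIO mice were dosed orally at 0.3, 3 or 30 mg/kg: bid on days 1–2, fasted overnight, then dosed once on day 3. One hour after the final dose a corn oil bolus was given by gavage, and plasma triglycerides were measured 1 h later. Percent inhibition for the 0.3 and 3 mg/kg doses is relative to the 30 mg/kg dose. Mean ± SEM, n = 9.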

[30] = test system: Mus musculus; experiment: Reduction of chylomicron-derived serum triglyceride level in acute lipid challenged DIO C57BL/6J mouse at 3 mg/kg, po; assay type: functional; design: scale not given: the % may be the effect or the level left; method in brief: as §3
[31] = test system: Mus musculus; experiment: Reduction of chylomicron-derived serum triglyceride level in acute lipid challenged DIO C57BL/6J mouse at 30 mg/kg, po; assay type: functional; design: scale not given: the % may be the effect or the level left; method in brief: as §3
[32] = test system: Mus musculus; experiment: Decrease in body weight in DIO C57BL/6J mouse at 3 mg/kg, po bid after 14 days

O=C(Nc1ccc(-c2ccc(C(=O)[C@@H]3CCC[C@H]3C(=O)O)cc2)cc1)Nc1ccc(C(F)(F)F)cc1
IC50 [1]: 0.014 µM

O=C(Nc1ccc(-c2ccc(C(=O)[C@@H]3CCC[C@H]3C(=O)O)cc2)cc1)Nc1ccc2c(c1)OCO2
IC50 [1]: 0.063 µM

O=C(Nc1ccccc1)Nc1ccc(-c2ccc(C(=O)[C@@H]3CCC[C@H]3C(=O)O)cc2)cc1
IC50 [2]: 0.007 µM | IC50 [1]: 0.024 µM | Activity [3]: inactive | Activity [4]: inactive | Activity [5]: inactive | clearance [6]: 0.667 mL/min/kg | AUC [7]: 145000 ng·h/mL | Vd [8]: 0.21 L/kg | half-life [9]: 6.5 h | Cmax [10]: 3510 ng/mL | AUC [11]: 15200 ng·h/mL | half-life [12]: 3.9 h | half-life [13]: 2.7 h | Cmax [14]: 8530 ng/mL | AUC [15]: 80200 ng·h/mL | bioavailability [16]: 55.2% | half-life [17]: 3.3 h | Vd [18]: 1.21 L/kg | AUC [19]: 11100 ng·h/mL | clearance [20]: 3.83 mL/min/kg | half-life [21]: 3.6 h | Cmax [22]: 2470 ng/mL | AUC [23]: 5500 ng·h/mL | bioavailability [24]: 49.2% | Activity [25]: Active | Activity [26]: 53.5 mg/dL | Activity [27]: 88 mg/dL | Cmax [28]: 910 ng/mL | Activity [29]: 73% | Activity [30]: 93% | Activity [31]: 100% | Activity [32]: Active
